FLuc act counter = firefly luciferase counter-screen for stimulation assays | 200,000 tested, under 10 active | activation factor at 10 µM | AID 1027 | ATPlite luciferase biochemical, luminescence, 10 min; 0 = ATP-free wells, 1 = DMSO control | P08659;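 active = luciferase activation factor, scaled between plate controls, of at least 2 with compound at 10 µM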
Target sequence (P08659 whole entry, looked up): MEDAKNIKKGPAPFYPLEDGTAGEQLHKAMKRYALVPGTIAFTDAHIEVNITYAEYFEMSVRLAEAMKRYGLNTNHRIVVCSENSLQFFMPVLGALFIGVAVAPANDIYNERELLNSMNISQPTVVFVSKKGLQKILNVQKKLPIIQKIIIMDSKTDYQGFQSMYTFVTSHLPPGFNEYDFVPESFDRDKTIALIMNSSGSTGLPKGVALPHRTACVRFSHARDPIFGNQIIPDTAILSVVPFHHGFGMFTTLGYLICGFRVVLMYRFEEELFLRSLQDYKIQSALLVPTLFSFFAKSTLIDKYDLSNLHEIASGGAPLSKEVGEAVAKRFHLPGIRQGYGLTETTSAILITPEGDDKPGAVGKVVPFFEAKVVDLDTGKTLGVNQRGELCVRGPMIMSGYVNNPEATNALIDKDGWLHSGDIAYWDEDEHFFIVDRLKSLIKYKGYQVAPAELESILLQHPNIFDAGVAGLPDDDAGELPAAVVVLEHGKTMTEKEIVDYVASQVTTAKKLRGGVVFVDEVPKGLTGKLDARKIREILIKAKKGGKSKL
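Assay system: Luciferase/luciferin detection reagent, cell-free biochemical luciferase assay / Read-out: luciferase activation / Benchmarks: No-ATP low control, compound-free enzyme-plus-ATP high control / Medium: PBS buffer for ATP / Detection: luminescence measurement of luciferase light output / Schedule: 10 min at ambient temperature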
PPC-1+TRAIL kill = kills PPC-1 cancer cells in the presence of TRAIL | cell killing (% activity), % at 4 µM or 5 µM | PPC-1 cells + TRAIL, ATPLite viability luminescence | 220,000 compounds, 0.41% hits | AID 1443;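 active = cell killing above 50% in the first pass at 4 µM, then a duplicate retest at 5 µM averaging 50% or more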
FLuc inh counter = Photinus pyralis luciferase inhibition counter-screen. P08659. ATPLite firefly luciferase biochemical luminescence, 10 min. inhibition, % at 10 µM. 200,000 compounds, 1.5% hits. AID 1006;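 active = inhibition above about 50% when tested at 10 µM, limit read from the data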
TRAIL sens C8 = sensitizes caspase-8 expressing cells to TRAIL | AID 624354 | NB7+C8 cells + TRAIL, ATPlite viability luminescence | inhibition (viability loss, TRAIL sensitization), % at 10 µM | 360,000 compounds, 1% hits;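 active = compounds causing at least 50% loss of cell viability in the single-dose screen, relative to plate controls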
PPC1 cytotox = kills PPC-1 cells. cytotoxicity, % at 5 µM. shares compounds with PPC-1+TRAIL kill. AID 1447. PPC-1 viability, ATPlite luminescence, overnight. 1,200 compounds, 50% hits;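 active = reconfirmed compounds whose average cytotoxicity reaches 50% or more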
Of the large screens only hits and unclear results are named; the others gave an inactive call (follow-up assays come after a bar, where shown). Rows were chosen to be rich in hits. Some 1.6% of all compounds tested hit in one or more screens of this group.

Oc1ccc(Br)cc1C=Nc1ccc(Cl)cc1	none
Cc1cc(C)c(NC(=S)NC(=O)c2ccccc2)cc1C	none (no result: FLuc act counter, PPC-1+TRAIL kill, FLuc inh counter)
Cc1nc2nc(-c3ccc(F)cc3)cn2nc1C	none (no result: FLuc act counter, PPC-1+TRAIL kill, FLuc inh counter)
CCc1ccc(C(=O)Nc2nnn(CC)n2)cc1	PPC-1+TRAIL kill 63, FLuc inh counter 87, TRAIL sens C8 66 | PPC1 cytotox 57
CN=c1scc(-c2c[nH]c3ccccc23)n1C	none
COc1ccc(-c2nc3ccccc3s2)cc1O	PPC-1+TRAIL kill 83, FLuc inh counter 91, TRAIL sens C8 82 | PPC1 cytotox 84
Cc1ccc(N/C=C/C(=O)c2cccs2)cc1C	PPC-1+TRAIL kill 71, FLuc inh counter 94, TRAIL sens C8 78 | PPC1 cytotox 71
CCOc1ccc(C(=O)Nc2cc(C)on2)cc1	FLuc inh counter 74, TRAIL sens C8 64 | PPC1 cytotox 50
O=C(Nc1nc2cc3c(cc2s1)OCCO3)c1ccncc1	FLuc inh counter 76 | PPC1 cytotox inactive
COC(=O)c1ccc(C2c3[nH]c4ccccc4c3C[C@H]3C(=O)N(C)CC(=O)N23)cc1 (some centres undefined)	none (no result: FLuc act counter, PPC-1+TRAIL kill, FLuc inh counter)
CC(C)c1ccc(C(=O)NC(=S)Nc2ccc3[nH]c(=O)[nH]c3c2)cc1	none (no result: FLuc act counter, FLuc inh counter)
COc1cccc(-c2nc3ccccc3s2)c1O	PPC-1+TRAIL kill 61, FLuc inh counter 87, TRAIL sens C8 73 | PPC1 cytotox 64
Cc1cccc2nc(=S)n(C(=O)c3ccco3)n12	FLuc inh counter 85, TRAIL sens C8 54 | PPC1 cytotox inactive
CCCCNc1nc(N)nc(-c2cc(Cl)ccc2O)n1	none
Cc1ccc(C(=O)NNC(=O)CCCCC(=O)NNC(=O)c2ccc(C)cc2)cc1	none (no result: FLuc act counter, PPC-1+TRAIL kill, FLuc inh counter)
CCOC(=O)c1cnn(-c2ncnc3c2oc2ccccc23)c1N	none | PPC1 cytotox inactive
CCc1ccc(Nc2nnc(SCC(=O)N(C)C3CCS(=O)(=O)C3)s2)cc1 (centres undefined)	PPC-1+TRAIL kill 70, TRAIL sens C8 71 (no result: FLuc act counter, FLuc inh counter) | PPC1 cytotox 68
CCCCC[C@@H]1C=C(C(=O)O)[C@H](c2cccc(C)c2)N1S(=O)(=O)c1ccc(C)cc1	none (no result: FLuc act counter, PPC-1+TRAIL kill, FLuc inh counter)
N#Cc1c(-n2cccc2/C=N/O)sc2c1CCCC2	none
O=C(NCc1cccnc1)NC(=O)c1ccc(Cl)cc1	none (no result: FLuc act counter, PPC-1+TRAIL kill, FLuc inh counter)
Cc1cc2[nH]c3ccccc3c2c(C)n1	none
COc1ccc(CC(=O)O/N=C(\N)c2ccccc2)cc1OC	none (no result: FLuc act counter, PPC-1+TRAIL kill, FLuc inh counter)
COc1ccc(/C=N/Nc2nncc3ccccc23)cc1	PPC-1+TRAIL kill 95, FLuc inh counter 97, TRAIL sens C8 91 | PPC1 cytotox 95
CC1CCc2nc(NC(=O)Cc3cccs3)sc2C1 (centres undefined)	none
COc1cc(/C=C/c2cc(C(=O)O)c3ccccc3n2)ccc1OC(F)F	PPC-1+TRAIL kill 80, TRAIL sens C8 83 (no result: FLuc act counter, FLuc inh counter) | PPC1 cytotox 79
Cc1ccc(C(=O)COC(=O)c2ccco2)cc1C	none (no result: FLuc act counter, PPC-1+TRAIL kill, FLuc inh counter)
Oc1ccccc1CNc1ccc(OC(F)(F)F)cc1	none
COc1ccc2cc(C3CC=C(CO)CN3S(=O)(=O)c3ccccc3[N+](=O)[O-])n(C(=O)OC(C)(C)C)c2c1 (centres undefined)	none (no result: FLuc act counter, PPC-1+TRAIL kill, FLuc inh counter)
Cc1cccc(C(=O)NCCc2ccccc2)c1	none (no result: FLuc act counter, PPC-1+TRAIL kill, FLuc inh counter)
COc1ccc2nc(N=Nc3ccc(N(C)C)cc3)sc2c1	PPC-1+TRAIL kill 90, FLuc inh counter 95, TRAIL sens C8 94 | PPC1 cytotox 90
OC(Cc1ccccc1Br)c1ncc(-c2cccc(C(F)(F)F)c2)[nH]1 (centres undefined)	none (no result: FLuc act counter, PPC-1+TRAIL kill, FLuc inh counter)
CCn1c(-c2ccc(N)cc2)nc2ccccc21	none
CCCCCCNC(=O)c1c(O)c2cccc3c2n(c1=O)CCC3	none
COc1ccccc1-[n+]1c(C)cc(/C=C2\Sc3ccccc3N2C)cc1C	PPC-1+TRAIL kill 82, TRAIL sens C8 84 (no result: FLuc act counter, FLuc inh counter) | PPC1 cytotox 82
CN1CCN(c2ncnc3c2ncn3[C@H]2CN(Cc3ccc(-c4ccccc4)cc3)C[C@@H](CO)O2)CC1	none (no result: FLuc act counter, PPC-1+TRAIL kill, FLuc inh counter)
N/C(=N\OCc1ccc([N+](=O)[O-])cc1)c1ccccn1	PPC-1+TRAIL kill 86, FLuc inh counter 96 (no result: TRAIL sens C8) | PPC1 cytotox 85
CCCc1nc2c3ccccc3ccn2c1Cc1cccc(F)c1	none (no result: FLuc act counter, PPC-1+TRAIL kill, FLuc inh counter)
CCOC(=O)Nc1ccc(S(=O)(=O)NCCCN2CCOCC2)cc1	none | PPC1 cytotox inactive
